From ChEMBL document CHEMBL1135531, “Cardiovascular characterization of [1,4]thiazino[3,4-c][1,2,4]oxadiazol-1-one derivatives: selective myocardial calcium channel modulators” (J Med Chem, 2002)

Assays:
Cavia porcellus [1] = organism: Cavia porcellus; test: Negative inotropic activity in isolated guinea pig left atrium.; assay type: functional, Cardiac atrium
Cavia porcellus [2] = organism: Cavia porcellus; test: Percent inhibition of calcium-induced contraction on K+-depolarized guinea-pig aortic strip at 5 x 10 e-5M; assay type: functional; details: Aorta
Cavia porcellus [3] = organism: Cavia porcellus; test: Negative chronotropic activity in isolated guinea pig right atrium.; assay type: functional, Cardiac atrium
Cavia porcellus [4] = organism: Cavia porcellus; test: Effective drug concentration for negative inotropic activity was determined; Range is from 1.35-2.05 (10e-6 M); assay type: functional, organism-based
Outline: (§1)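 Left atria from female guinea pigs (300-400 g) in Tyrode PSS, pH 7.4, 95% O2/5% CO2, 35 °C. Driven at 1 Hz with 0.6-0.8 ms pulses at about 50% threshold voltage; isometric force recorded. Cumulative 0.1-100 µM in DMSO (≤0.3% in bath), each added at steady state. EC50 by Probit log concentration-response analysis (n = 6-8), not calculated when maximum effect <50%.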

Cavia porcellus [5] = organism: Cavia porcellus; test: Effective drug concentration for negative inotropic activity was determined; Range is from 0.41-0.72 (10e-6 M); assay type: functional; outline: as §1
Cavia porcellus [6] = organism: Cavia porcellus; test: Effective drug concentration for negative inotropic activity was determined; Range is from 0.55-0.93 (10e-6 M); assay type: functional; outline: as §1
Cavia porcellus [7] = organism: Cavia porcellus; test: Effective drug concentration for negative inotropic activity was determined; Range is from 0.43-0.56 (10e-6 M); assay type: functional; outline: as §1
Cavia porcellus [8] = organism: Cavia porcellus; test: Effective drug concentration for negative inotropic activity was determined; Range is from 1.03-1.45 (10e-6 M); assay type: functional; outline: as §1
Cavia porcellus [9] = organism: Cavia porcellus; test: Effective drug concentration for negative inotropic activity was determined; Range is from 0.23-0.43 (10e-6 M); assay type: functional; outline: as §1
Cavia porcellus [10] = organism: Cavia porcellus; test: Effective drug concentration for negative inotropic activity was determined; Range is from 1.34-2.19 (10e-6 M); assay type: functional, organism-based; outline: as §1
Cavia porcellus [11] = organism: Cavia porcellus; test: Effective drug concentration for negative inotropic activity was determined; Range is from 1.02-1.98 (10e-6 M); assay type: functional; outline: as §1
Cavia porcellus [12] = organism: Cavia porcellus; test: Effective drug concentration for negative inotropic activity was determined; Range is from 0.65-1.05 (10e-6 M); assay type: functional; outline: as §1
Cavia porcellus [13] = organism: Cavia porcellus; test: Effective drug concentration for negative inotropic activity; Range is from 0.41-0.65 (10e-6 M); assay type: functional; outline: as §1
Cavia porcellus [14] = organism: Cavia porcellus; test: Effective drug concentration for negative inotropic activity was determined; Range is from 0.18-0.30 (10e-6 M); assay type: functional; outline: as §1
Cavia porcellus [15] = organism: Cavia porcellus; test: Effective drug concentration for negative inotropic activity; assay type: functional; outline: as §1
Cavia porcellus [16] = organism: Cavia porcellus; test: Effective drug concentration for negative inotropic activity was determined; Range is from 2.35-3.10 (10e-6 M); assay type: functional; outline: as §1
Cavia porcellus [17] = organism: Cavia porcellus; test: Effective drug concentration for negative inotropic activity was determined; Range is from 0.46-0.92 (10e-6 M); assay type: functional; outline: as §1
Cavia porcellus [18] = organism: Cavia porcellus; test: Effective drug concentration for negative inotropic activity was determined; Range is from 1.35-2.23 (10e-6 M); assay type: functional, organism-based; outline: as §1
Cavia porcellus [19] = organism: Cavia porcellus; test: Effective drug concentration for negative inotropic activity was determined; Range is from 3.67-4.52 (10e-6 M); assay type: functional, organism-based; outline: as §1
Cavia porcellus [20] = organism: Cavia porcellus; test: Effective drug concentration for negative inotropic activity was determined; Range is from 0.61-0.85 (10e-6 M); assay type: functional; outline: as §1
Cavia porcellus [21] = organism: Cavia porcellus; test: Effective drug concentration for negative inotropic activity was determined; Range is from 1.67-2.83 (10e-6 M); assay type: functional, organism-based; outline: as §1
Cavia porcellus [22] = organism: Cavia porcellus; test: Effective drug concentration for negative inotropic activity was determined; Range is from 5.99-7.13 (10e-6 M); assay type: functional, organism-based; outline: as §1
Cavia porcellus [23] = organism: Cavia porcellus; test: Effective drug concentration for negative inotropic activity was determined; Range is from 0.53-0.64 (10e-6 M); assay type: functional; outline: as §1
Cavia porcellus [24] = organism: Cavia porcellus; test: Effective drug concentration for negative inotropic activity was determined; Range is from 0.70-0.85 (10e-6 M); assay type: functional
Cavia porcellus [25] = organism: Cavia porcellus; test: Effective drug concentration (EC30) for negative chronotropic activity was determined; Range is from 0.064-0.075 (10e-6 M); assay type: functional

CC1=CSC(O)(c2ccc([N+](=O)[O-])cc2)c2noc(=O)n21 (centres undefined)
Decrease (Cavia porcellus [1]): 73%
inhibition at 50 µM (Cavia porcellus [2]): 19%
Decrease (Cavia porcellus [3]): 16%
EC50 (Cavia porcellus [4]): 1650 nM

COc1ccc(C2(O)SC=C(C)n3c2noc3=O)cc1 (centres undefined)
Decrease (Cavia porcellus [1]): 76%
inhibition at 50 µM (Cavia porcellus [2]): 18%
Decrease (Cavia porcellus [3]): 12%
EC50 (Cavia porcellus [5]): 520 nM

CC1=CSC(O)(c2ccc(C#N)cc2)c2noc(=O)n21 (centres undefined)
Decrease (Cavia porcellus [1]): 76%
inhibition at 50 µM (Cavia porcellus [2]): 13%
Decrease (Cavia porcellus [3]): 30%
EC50 (Cavia porcellus [6]): 760 nM

COc1cccc(C2(O)SC=C(C)n3c2noc3=O)c1 (centres undefined)
Decrease (Cavia porcellus [1]): 86%
inhibition at 50 µM (Cavia porcellus [2]): 10%
EC50 (Cavia porcellus [7]): 490 nM
Decrease (Cavia porcellus [3]): 16%

CC1=CSC(O)(c2ccc(F)cc2)c2noc(=O)n21 (centres undefined)
Decrease (Cavia porcellus [1]): 74%
inhibition at 50 µM (Cavia porcellus [2]): 8%
Decrease (Cavia porcellus [3]): 10%
EC50 (Cavia porcellus [8]): 1210 nM

CC1=CSC(O)(c2ccc(Br)cc2)c2noc(=O)n21 (centres undefined)
Decrease (Cavia porcellus [1]): 97%
inhibition at 50 µM (Cavia porcellus [2]): 12%
Decrease (Cavia porcellus [3]): 18%
EC50 (Cavia porcellus [9]): 320 nM

CC1=Cn2c(noc2=O)C(O)(c2ccc(Cl)cc2)S1 (centres undefined)
Decrease (Cavia porcellus [1]): 71%
inhibition at 50 µM (Cavia porcellus [2]): 15%
Decrease (Cavia porcellus [3]): 11%
EC50 (Cavia porcellus [10]): 1720 nM

CC1=C(C)n2c(noc2=O)C(O)(c2ccc(Cl)cc2)S1 (centres undefined)
Decrease (Cavia porcellus [1]): 70%
inhibition at 50 µM (Cavia porcellus [2]): 28%
Decrease (Cavia porcellus [3]): 19%
EC50 (Cavia porcellus [11]): 1420 nM

CC1=CSC(O)(c2ccc(Cl)cc2)c2noc(=O)n21 (centres undefined)
Decrease (Cavia porcellus [1]): 80%
EC50 (Cavia porcellus [12]): 800 nM
inhibition at 50 µM (Cavia porcellus [2]): 26%
Decrease (Cavia porcellus [3]): 18%

O=c1onc2n1-c1ccccc1SC2(O)c1ccc(Cl)cc1 (centres undefined)
EC50 (Cavia porcellus [13]): 520 nM
Decrease (Cavia porcellus [1]): 94%
inhibition at 50 µM (Cavia porcellus [2]): 40%
Decrease (Cavia porcellus [3]): 21%

CC1=CSC(O)(c2ccccc2)c2noc(=O)n21 (centres undefined)
Decrease (Cavia porcellus [1]): 95%
EC50 (Cavia porcellus [14]): 230 nM
inhibition at 50 µM (Cavia porcellus [2]): 4%
Decrease (Cavia porcellus [3]): 14%

CC1=CSC(OCC(C)C)(c2ccc(Cl)cc2)c2noc(=O)n21 (centres undefined)
Decrease (Cavia porcellus [1]): 83%
inhibition at 50 µM (Cavia porcellus [2]): 37%
EC50 (Cavia porcellus [15]): 560 nM
Decrease (Cavia porcellus [3]): 15%

COC1(c2ccc(Cl)cc2)SC=C(C)n2c1noc2=O (centres undefined)
Decrease (Cavia porcellus [1]): 62%
inhibition at 50 µM (Cavia porcellus [2]): 14%
EC50 (Cavia porcellus [15]): 1540 nM
Decrease (Cavia porcellus [3]): 22%

CC1=CSC(O)(c2ccc(-c3ccccc3)cc2)c2noc(=O)n21 (centres undefined)
Decrease (Cavia porcellus [1]): 71%
EC50 (Cavia porcellus [16]): 2650 nM
inhibition at 50 µM (Cavia porcellus [2]): 9%
Decrease (Cavia porcellus [3]): 18%

CC1=CSC(O)(c2cccc(Cl)c2)c2noc(=O)n21 (centres undefined)
Decrease (Cavia porcellus [1]): 88%
EC50 (Cavia porcellus [17]): 650 nM
inhibition at 50 µM (Cavia porcellus [2]): 17%
Decrease (Cavia porcellus [3]): 34%

CC1=CSC(O)(c2cccc([N+](=O)[O-])c2)c2noc(=O)n21 (centres undefined)
Decrease (Cavia porcellus [1]): 68%
inhibition at 50 µM (Cavia porcellus [2]): 19%
Decrease (Cavia porcellus [3]): 13%
EC50 (Cavia porcellus [18]): 1760 nM

O=c1onc2n1C=CSC2(O)c1ccc(Cl)cc1 (centres undefined)
Decrease (Cavia porcellus [1]): 78%
inhibition at 50 µM (Cavia porcellus [2]): 10%
EC50 (Cavia porcellus [19]): 4.07 µM
Decrease (Cavia porcellus [3]): 7%

CC1=CSC(O)(c2cccc(C)c2)c2noc(=O)n21 (centres undefined)
Decrease (Cavia porcellus [1]): 89%
inhibition at 50 µM (Cavia porcellus [2]): 12%
Decrease (Cavia porcellus [3]): 10%
EC50 (Cavia porcellus [20]): 720 nM

CC1=CSC(O)(c2cccc(C(F)(F)F)c2)c2noc(=O)n21 (centres undefined)
Decrease (Cavia porcellus [1]): 96%
inhibition at 50 µM (Cavia porcellus [2]): 37%
Decrease (Cavia porcellus [3]): 20%
EC50 (Cavia porcellus [21]): 2170 nM

O=c1onc2n1C=CSC2(O)c1ccccc1 (centres undefined)
EC50 (Cavia porcellus [22]): 6.58 µM
Decrease (Cavia porcellus [1]): 74%
inhibition at 50 µM (Cavia porcellus [2]): 11%
Decrease (Cavia porcellus [3]): 14%

CC1=CSC(O)(c2ccc(C)cc2)c2noc(=O)n21 (centres undefined)
Decrease (Cavia porcellus [1]): 82%
inhibition at 50 µM (Cavia porcellus [2]): 5%
EC50 (Cavia porcellus [23]): 570 nM
Decrease (Cavia porcellus [3]): 13%

COc1ccc([C@@H]2Sc3ccccc3N(CCN(C)C)C(=O)[C@@H]2OC(C)=O)cc1 [DILTIAZEM]
Decrease (Cavia porcellus [1]): 78%
inhibition at 50 µM (Cavia porcellus [2]): 88%
Decrease (Cavia porcellus [3]): 94%
EC50 (Cavia porcellus [24]): 790 nM
EC30 (Cavia porcellus [25]): 0.07 µM
